# Assay results gathered from unrelated publications.
# Protocols differ between the studies behind these lines.
SMILES,method,matrix,time,pH,temperature,notes,kinetic solubility
CN[C@@H]1CCCN(c2ccc(Nc3cc(NC4CC4)n4ncc(C#N)c4n3)cc2NC(C)=O)C1,shake flask,PBS,24 h,pH 7.4,22 °C,,52 µg/mL
COC(=O)CN(CCCc1ccccc1)CC(=O)N[C@@H](Cc1c[nH]cn1)c1nc(C)no1,,PBS,24 h,pH 7.4,,,172 µM
COc1ccn2c(Nc3ccccc3F)c(-c3ccncn3)nc2c1,,aqueous buffer,24 h,,,,163 µM
Cc1noc([C@H](Cc2c[nH]cn2)NC(=O)CN(CCCc2ccccc2)CC(=O)O)n1,,PBS,24 h,pH 7.4,,,198 µM
CC(=O)Nc1cc(Nc2cc(NC3CC3)n3ncc(C#N)c3n2)ccc1N[C@@H]1CCCOC1,shake flask,PBS,24 h,pH 7.4,22 °C,,2.4 µg/mL
CCOC(=O)NS(=O)(=O)c1sc(CC(C)C)cc1-c1ccc2c(c1)CN(C(=O)OCC)C2,,aqueous buffer,,pH 7.4,37 °C,,58 µM
CC(=O)Nc1cc(Nc2cc(NC3CC3)n3ncc(C#N)c3n2)ccc1N(C)CC1COC1,shake flask,PBS,24 h,pH 7.4,22 °C,,0.2 µg/mL
CCn1cc(-c2cc(Cn3ccnc3)cc3c2OCCN([C@H](c2cc(OC)ccn2)C2CC2)C3=O)c(C(F)(F)F)n1,,PBS,1 h,pH 7.4,,,74 µM
CC(=O)Nc1cc(Nc2cc(NC3CC3)n3ncc(C#N)c3n2)ccc1N1CCNCC1,shake flask,PBS,24 h,pH 7.4,22 °C,,52 µg/mL
CC[C@H](NC(=O)[C@H](CS(=O)(=O)CC1CC1)N[C@@H](c1ccc(F)cc1)C(F)(F)F)C(=O)C(=O)NC1CC1,,PBS,,pH 7.4,,,223 µM
CCCC#Cc1ccc([C@@H](CO)C(=O)N[C@H](C)c2ccccc2)cc1,,PBS,,pH 7.4,,,7.4 µM
Cc1cc(Nc2ccc(C(F)(F)F)cc2)c2ccccc2n1,,PBS,,pH 6.5,,,83 µM
CCCCOC(=O)NS(=O)(=O)c1sc(CC(C)C)cc1-c1ccc2c(c1)CN(C(C)=O)CC2,,aqueous buffer,,pH 7.4,37 °C,,31 µM
O=C(O)CN(CCCc1ccccc1)CC(=O)N[C@@H](Cc1c[nH]cn1)C(=O)NCc1ccccc1,,PBS,24 h,pH 7.4,,,179 µM
CCOC(=O)NS(=O)(=O)c1sc(CC(C)C)cc1-c1ccc2c(c1)CN(C)C(=O)C2,,aqueous buffer,,pH 7.4,37 °C,,61 µM
CC(=O)Nc1cc(Nc2cc(NC3CC3)n3ncc(C#N)c3n2)ccc1N1CCC[C@H](O)C1,shake flask,PBS,24 h,pH 7.4,22 °C,,37 µg/mL
COC(=O)[C@H](Cc1c[nH]cn1)NC(=O)CN(CC(=O)O)Cc1ccccc1,,PBS,24 h,pH 7.4,,,154 µM
C=CC(=O)Nc1cc(Nc2nccc(Nc3cc(Cl)c(F)cc3C(C)(C)O)n2)c(OC)cc1N1CC[C@@H](N(C)C)C1,,aqueous buffer,,pH 7.4,,,616 µM
CN[C@H]1CCN(c2ccc(Nc3cc(NC4CC4)n4ncc(C#N)c4n3)cc2NC(C)=O)C1,shake flask,PBS,24 h,pH 7.4,22 °C,,49 µg/mL
Cc1cc(Nc2ccc(S(F)(F)(F)(F)F)cc2)n2ccnc2n1,,simulated gastric fluid,,pH 2,,acidic,> 285 µM
O=C(O)CN(CCCc1ccccc1)CC(=O)N[C@H](CO)Cc1c[nH]cn1,,PBS,24 h,pH 7.4,,,180 µM
